Experimental data reported in ChEMBL document CHEMBL1949637, “Anticancer effects of the metabolic products of the resveratrol analogue, DMU-212: structural requirements for potency” (Eur J Med Chem, 2011).
Activity calls are given as the source filed them. The calls are words filed in the database; no cut-off is given here.

Legend:
Assay type in all cases: functional, cell-based
[1] = tested on: HepG2; assay: Cytotoxicity against human HepG2 cells up to 20 uM after 96 hrs by MTT assay
[2] = tested on: MCF7; assay: Cytotoxicity against human MCF7 cells up to 20 uM after 96 hrs by MTT assay
[3] = tested on: HeLa; assay: Cell cycle arrest in human HeLa cells assessed as accumulation at G2/M phase at 10 uM after 24 hrs using propidium iodide staining by flow cytometry
Summary of the method: (§1)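 Cells cultured in T75 flasks, serum-starved 24 h, then exposed to 10 μM for 24 h. Trypsinised, washed in PBS and fixed in 70% ethanol for at least 2 h. Stained with propidium iodide 50 μg/mL containing RNase A 100 μg/mL. DNA content read by flow cytometry on at least 10,000 events. Percentage of cells in each phase recorded.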

[4] = tested on: MCF7; assay: Induction of apoptosis in human MCF7 cells assessed as increase of ratio of Bax to Bcl-xL mRNA level at 30 to 40 uM after 24 hrs by RT-PCR analysis
[5] = tested on: HepG2; assay: Cell cycle arrest in human HepG2 cells assessed as accumulation at G1 phase at 10 uM after 24 hrs using propidium iodide staining by flow cytometry; summary of the method: as §1
[6] = tested on: HepG2; assay: Induction of apoptosis in human HepG2 cells assessed as upregulation of Bax mRNA level after 24 hrs by RT-PCR analysis
[7] = tested on: HepG2; assay: Upregulation of p53 protein expression in human HepG2 cells after 24 hrs by Western blot analysis
Summary of the method: (§2)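 MCF-7 or HepG2 cells seeded at 3 × 10⁵ cells/mL in 6-well plates and treated 24 h at 37 °C with 0, 30, 40 or 50 μM. Lysed in buffer with protease inhibitors and 1 mM DTT, then sonicated. Lysates run on SDS-PAGE (10% resolving gel), wet-blotted to PVDF and probed overnight at 4 °C. Antibodies were anti-β-tubulin 1:400, p53 1:200, cyclin D1 1:200; β-actin 1:400 served as loading reference. Detection by ECL.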

[8] = tested on: MCF7; assay: Cell cycle arrest in human MCF7 cells assessed as accumulation at S phase at 10 uM after 24 hrs using propidium iodide staining by flow cytometry; summary of the method: as §1
[9] = tested on: MCF7; assay: Antimitotic activity in human MCF7 cells assessed as effect on beta-tubulin distribution at 10 uM after 24 hrs by immunofluorescence staining
Summary of the method: (§3)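 MCF-7 cells seeded on coverslips in 24-well plates, 8 × 10⁴ cells/well, exposed to 10 or 30 μM for 24 or 48 h. Fixed, permeabilised, then stained 1 h at room temperature with anti-β-tubulin (1:200 in PBS/1% FBS). Secondary was AlexaFluor-conjugated anti-mouse IgG (1:500), 1 h in the dark. Read by fluorescence microscopy.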

[10] = tested on: MCF7; assay: Induction of apoptosis in human MCF7 cells assessed as down-regulation of Bcl-xL mRNA level after 24 hrs by RT-PCR analysis
[11] = tested on: HepG2; assay: Cell cycle arrest in human HepG2 cells assessed as accumulation at S phase at 10 uM after 24 hrs using propidium iodide staining by flow cytometry; summary of the method: as §1
[12] = tested on: MCF7; assay: Antimitotic activity in human MCF7 cells assessed as decrease in localization of beta-tubulin expression around cell nucleus at 30 uM after 48 hrs by immunofluorescence staining; summary of the method: as §3
[13] = tested on: HepG2; assay: Downregulation of cyclin D1 expression in human HepG2 cells after 24 hrs by Western blot analysis; summary of the method: as §2
[14] = tested on: MCF7; assay: Induction of apoptosis in human MCF7 cells assessed as nuclear fragmentation at 30 uM after 24 hrs using DAPI staining by immunofluorescence method
Summary of the method: (§4)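 MCF-7 cells grown on coverslips (8 × 10⁴ cells/well) and treated 24 h at 10 or 30 μM. Fixed, permeabilised and processed as for β-tubulin immunostaining. DAPI working solution applied at 1:100 for 5 min. Fragmented nuclei scored by fluorescence microscopy.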

[15] = tested on: HepG2; assay: Downregulation of beta-tubulin expression in human HepG2 cells at >30 uM after 24 hrs by Western blot analysis; summary of the method: as §2
[16] = tested on: HeLa; assay: Cytotoxicity against human HeLa cells after 96 hrs by MTT assay
Summary of the method: (§5)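 Cells plated in 96-well plates and allowed 24 h growth. Medium was replaced with serial dilutions, 0.079–20 μM, for 96 h. Viability read spectrophotometrically by MTT reduction. IC₅₀ values taken from at least 3 experiments. MCF-7 cells were kept in RPMI-1640 and HepG2/HeLa in DMEM, each with 10% heat-inactivated FCS.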

[17] = tested on: HepG2; assay: Induction of apoptosis in human HepG2 cells assessed as increase of ratio of Bax to Bcl-xL mRNA level at 20 to 40 uM after 24 hrs by RT-PCR analysis
[18] = tested on: MCF7; assay: Downregulation of beta-tubulin expression in human MCF7 cells at >30 uM after 24 hrs by Western blot analysis; summary of the method: as §2
[19] = tested on: MCF7; assay: Antimitotic activity in human MCF7 cells assessed as decrease in localization of beta-tubulin expression around cell nucleus at 30 uM after 24 hrs by immunofluorescence staining; summary of the method: as §3
[20] = tested on: MCF7; assay: Downregulation of cyclin D1 expression in human MCF7 cells after 24 hrs by Western blot analysis; summary of the method: as §2
[21] = tested on: HepG2; assay: Cell cycle arrest in human HepG2 cells assessed as accumulation at G2/M phase at 10 uM after 24 hrs using propidium iodide staining by flow cytometry; summary of the method: as §1
[22] = tested on: MCF7; assay: Induction of apoptosis in human MCF7 cells assessed as nuclear fragmentation at 10 uM after 24 hrs using DAPI staining by immunofluorescence method; summary of the method: as §4
[23] = tested on: MCF7; assay: Cell cycle arrest in human MCF7 cells assessed as accumulation at G1 phase at 10 uM after 24 hrs using propidium iodide staining by flow cytometry; summary of the method: as §1
[24] = tested on: MCF7; assay: Cell cycle arrest in human MCF7 cells assessed as accumulation at G2/M phase at 10 uM after 24 hrs using propidium iodide staining by flow cytometry; summary of the method: as §1
[25] = tested on: HepG2; assay: Induction of apoptosis in human HepG2 cells assessed as effect on Bcl-xL mRNA level after 24 hrs by RT-PCR analysis
[26] = tested on: MCF7; assay: Induction of apoptosis in human MCF7 cells assessed as upregulation of Bax mRNA level after 24 hrs by RT-PCR analysis
[27] = tested on: MCF7; assay: Upregulation of p53 protein expression in human MCF7 cells after 24 hrs by Western blot analysis; summary of the method: as §2
[28] = tested on: MCF7; assay: Cytotoxicity against human MCF7 cells after 96 hrs by MTT assay; conditions: MCF7, 96 h; summary of the method: as §5
[29] = tested on: HepG2; assay: Cytotoxicity against human HepG2 cells after 96 hrs by MTT assay; conditions: HepG2, 96 h; summary of the method: as §5

Row | SMILES | Activity [1] | Activity [2] | Activity [3] | Activity [5] | Activity [7] | Activity [8] | Activity [9] | Activity [11] | Activity [12] | Activity [13] | Activity [14] | Activity [15] | Activity [16] | Activity [18] | Activity [19] | Activity [20] | Activity [21] | Activity [22] | Activity [23] | Activity [24] | other results
1 | COc1ccc(/C=C/c2cc(OC)c(O)c(OC)c2)cc1 | inactive | inactive |  |  |  |  |  |  |  |  |  |  |  |  |  |  |  |  |  |  | 
2 | COc1cc(/C=C/c2ccc(O)cc2)cc(OC)c1OC | inactive | inactive |  |  |  |  |  |  |  |  |  |  |  |  |  |  |  |  |  |  | 
3 | COc1ccc(/C=C/c2cc(O)c(OC)c(OC)c2)cc1 | inactive | inactive |  |  |  |  |  |  |  |  |  |  |  |  |  |  |  |  |  |  | 
4 | COc1ccc(/C=C/c2cc(OC)c(OC)c(OC)c2)cc1O | Active | Active | Active | Active | Dose-dependent effect | Active | inactive | Active | Active | Dose-dependent effect | Active | Active | Active | Active | Active | Dose-dependent effect | Active | inactive | Active | Active | Activity [4]: Active; Activity [6]: Dose-dependent effect; Activity [10]: Active; Activity [17]: Active; Activity [25]: inactive; Activity [26]: Dose-dependent effect; Activity [27]: Dose-dependent effect
5 | COc1ccc(/C=C/c2cc(OC)c(OC)c(OC)c2)cc1 |  |  | Active | Active | Dose-dependent effect | Active | inactive | Active | Active | Dose-dependent effect | Active | Active | Active | Active | Active | Dose-dependent effect | Active | inactive | Active | Active | IC50 [28]: 300 nM; IC50 [29]: 300 nM; Activity [27]: Dose-dependent effect
